Results on 21 compounds are retold here after ChEMBL document CHEMBL3352769, “Discovery of glycine sulfonamides as dual inhibitors of sn-1-diacylglycerol lipase α and α/β-hydrolase domain 6” (J Med Chem, 2014).

Active and inactive are the calls of the source. The calls are words filed in the database; no cut-off is given here. Bounds are passed on as bounds.

Assay [1] concerns the target T1, Diacylglycerol lipase-alpha (Homo sapiens, UniProt Q9Y4D2).
T1 sequence (Q9Y4D2 whole entry): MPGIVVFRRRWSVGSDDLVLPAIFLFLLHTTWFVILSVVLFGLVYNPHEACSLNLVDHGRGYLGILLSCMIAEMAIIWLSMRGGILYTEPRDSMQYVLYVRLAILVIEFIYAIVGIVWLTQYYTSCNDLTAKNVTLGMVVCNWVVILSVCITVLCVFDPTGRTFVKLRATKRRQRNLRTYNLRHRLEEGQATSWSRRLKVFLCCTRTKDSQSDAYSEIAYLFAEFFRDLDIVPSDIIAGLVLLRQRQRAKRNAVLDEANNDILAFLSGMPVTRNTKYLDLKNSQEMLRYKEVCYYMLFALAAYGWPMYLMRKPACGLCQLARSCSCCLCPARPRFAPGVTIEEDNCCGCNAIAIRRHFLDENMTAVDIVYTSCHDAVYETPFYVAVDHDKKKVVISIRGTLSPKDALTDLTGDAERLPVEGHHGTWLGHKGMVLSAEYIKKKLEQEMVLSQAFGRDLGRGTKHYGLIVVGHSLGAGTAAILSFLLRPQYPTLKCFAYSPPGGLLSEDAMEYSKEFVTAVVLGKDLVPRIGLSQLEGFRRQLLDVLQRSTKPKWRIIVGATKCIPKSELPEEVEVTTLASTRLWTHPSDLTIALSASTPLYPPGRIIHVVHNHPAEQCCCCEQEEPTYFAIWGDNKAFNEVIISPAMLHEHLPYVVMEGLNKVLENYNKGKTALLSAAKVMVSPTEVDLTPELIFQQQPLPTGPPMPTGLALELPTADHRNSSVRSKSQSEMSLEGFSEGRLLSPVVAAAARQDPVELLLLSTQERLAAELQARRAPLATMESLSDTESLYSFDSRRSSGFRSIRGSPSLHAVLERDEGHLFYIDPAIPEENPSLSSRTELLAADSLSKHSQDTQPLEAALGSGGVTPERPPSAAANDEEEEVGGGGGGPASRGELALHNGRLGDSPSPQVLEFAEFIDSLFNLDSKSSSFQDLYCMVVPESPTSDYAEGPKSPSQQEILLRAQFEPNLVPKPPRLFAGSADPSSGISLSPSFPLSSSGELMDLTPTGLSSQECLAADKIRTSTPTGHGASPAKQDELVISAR
Kind of assay: Inhibition of human DAGLalpha expressed in HEK293T cell membranes. It is filed as cell-based, HEK-293T. Put shortly:
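Colorimetric biochemical assay using para-nitrophenylbutyrate as substrate with membranes from HEK293 cells overexpressing human DAGL-α.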

In assay [2] the target is T2, Monoacylglycerol lipase ABHD6 (Homo sapiens) (UniProt Q9BV23).
T2 sequence (whole entry): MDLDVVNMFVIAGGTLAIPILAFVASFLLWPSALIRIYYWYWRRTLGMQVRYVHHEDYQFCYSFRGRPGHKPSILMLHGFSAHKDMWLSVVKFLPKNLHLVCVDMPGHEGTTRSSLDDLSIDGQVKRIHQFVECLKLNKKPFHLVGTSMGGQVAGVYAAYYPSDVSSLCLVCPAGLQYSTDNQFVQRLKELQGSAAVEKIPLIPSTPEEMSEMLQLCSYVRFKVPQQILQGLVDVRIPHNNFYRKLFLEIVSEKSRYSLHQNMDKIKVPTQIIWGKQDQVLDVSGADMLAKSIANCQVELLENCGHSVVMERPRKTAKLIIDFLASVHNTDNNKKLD
Kind of assay: (§1) Inhibition of human ABHD6 expressed in HEK293T cell membranes assessed as reduction in glycerol production using 2-arachidonoyl glycerol substrate. It is filed as cell-based. The note with it: HEK-293T. An outline of the steps: (§2)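 Human ABHD6 membranes from transiently transfected HEK293T (0.04 µg/µL final) in HEMNB buffer, pH 7.4, preincubated 30 min with inhibitor. 2-AG (25 µM) added with glycerol kinase/GPO/HRP (0.2 U/mL), 0.125 mM ATP and 10 µM Amplifu Red. Resorufin fluorescence read every 5 min for 75 min at 21°C; slopes over 10–35 min, normalized; N = 2, n = 2.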

Assay [3] concerns the target T3, Monoacylglycerol lipase ABHD6 (Homo sapiens, UniProt Q9BV23).
T3 sequence (Q9BV23 whole entry): T2 sequence (whole entry)
The description is as §1. It is filed as cell-based, HEK-293T. Put shortly: as §2

Assay [4] concerns the target T4, Diacylglycerol lipase-alpha (Mus musculus) (UniProt Q6WQJ1).
T4 sequence (whole entry): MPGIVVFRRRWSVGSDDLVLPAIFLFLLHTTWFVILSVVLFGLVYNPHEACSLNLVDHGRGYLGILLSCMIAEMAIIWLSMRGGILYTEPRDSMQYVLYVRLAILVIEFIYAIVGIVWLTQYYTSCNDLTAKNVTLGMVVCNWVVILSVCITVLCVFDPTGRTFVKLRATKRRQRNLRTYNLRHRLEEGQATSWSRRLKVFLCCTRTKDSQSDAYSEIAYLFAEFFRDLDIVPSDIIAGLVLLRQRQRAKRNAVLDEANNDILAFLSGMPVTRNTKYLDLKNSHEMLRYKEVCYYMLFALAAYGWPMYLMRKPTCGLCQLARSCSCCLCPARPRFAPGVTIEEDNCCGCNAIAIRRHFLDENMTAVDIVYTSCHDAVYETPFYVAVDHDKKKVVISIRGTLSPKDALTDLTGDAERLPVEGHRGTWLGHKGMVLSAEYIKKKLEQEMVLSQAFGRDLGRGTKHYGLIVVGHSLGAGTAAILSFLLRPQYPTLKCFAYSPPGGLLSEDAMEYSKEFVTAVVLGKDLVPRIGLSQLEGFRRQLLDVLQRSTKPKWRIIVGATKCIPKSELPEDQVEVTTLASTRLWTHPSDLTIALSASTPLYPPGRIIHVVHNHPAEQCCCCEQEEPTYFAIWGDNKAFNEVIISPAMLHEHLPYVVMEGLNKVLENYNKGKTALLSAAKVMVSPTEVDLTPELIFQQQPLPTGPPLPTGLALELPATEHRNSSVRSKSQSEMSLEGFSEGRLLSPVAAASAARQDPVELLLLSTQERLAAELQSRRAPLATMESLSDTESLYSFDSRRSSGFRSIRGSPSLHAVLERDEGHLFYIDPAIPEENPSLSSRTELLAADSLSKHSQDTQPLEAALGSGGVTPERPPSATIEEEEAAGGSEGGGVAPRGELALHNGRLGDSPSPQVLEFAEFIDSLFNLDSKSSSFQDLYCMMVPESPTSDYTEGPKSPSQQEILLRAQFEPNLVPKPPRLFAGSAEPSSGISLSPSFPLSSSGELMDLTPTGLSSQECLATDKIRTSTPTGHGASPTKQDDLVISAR
The experiment in a line: Inhibition of MB064 labeling of DAGLalpha in mouse brain homogenates by activity based protein profiling assay.

Assay [5] addresses T4, Diacylglycerol lipase-alpha (Mus musculus). The experiment in a line: (§3) Inhibition of MB064 labeling of DAGLalpha in mouse brain homogenates by activity based protein profiling assay. The assay is classed as tissue-based. An outline of the steps:
(§4)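 Endogenous DAGL-α in mouse brain membrane proteome: inhibitors at a range of concentrations, 30 min at rt, then probe 1 for 10 min at rt. Quenched in SDS sample buffer, resolved on 10% SDS-PAGE, fluorescence scanned. Remaining activity taken from integrated band intensity; IC50 from dose-response curve (SEM, n = 3).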

Assay [6] deals with T5, Diacylglycerol lipase-alpha (Mus musculus, UniProt Q6WQJ1).
T5 sequence (Q6WQJ1 whole entry): T4 sequence (whole entry)
Described as §3. It is filed as tissue-based. An outline of the steps: as §4

A further assay is filed under the species Mus musculus. Kind of assay: Inhibition of MAGL labeling in mouse brain homogenates at 20 uM by activity based protein profiling assay. It is filed as tissue-based. An outline of the steps:
(§5)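 Mouse brain membrane proteome (2.0 mg/mL) preincubated 30 min at rt with inhibitor or DMSO vehicle, then labeled 15 min at rt with ABP 1 (250 nM final) or TAMRA-FP (500 nM final). Gel-based read-out: lane band intensity corrected for total protein loading by Coomassie stain, vehicle set to 100%.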

Assay [7] concerns the target T6, Monoacylglycerol lipase ABHD6 (Mus musculus) (UniProt Q8R2Y0).
T6 sequence (whole entry): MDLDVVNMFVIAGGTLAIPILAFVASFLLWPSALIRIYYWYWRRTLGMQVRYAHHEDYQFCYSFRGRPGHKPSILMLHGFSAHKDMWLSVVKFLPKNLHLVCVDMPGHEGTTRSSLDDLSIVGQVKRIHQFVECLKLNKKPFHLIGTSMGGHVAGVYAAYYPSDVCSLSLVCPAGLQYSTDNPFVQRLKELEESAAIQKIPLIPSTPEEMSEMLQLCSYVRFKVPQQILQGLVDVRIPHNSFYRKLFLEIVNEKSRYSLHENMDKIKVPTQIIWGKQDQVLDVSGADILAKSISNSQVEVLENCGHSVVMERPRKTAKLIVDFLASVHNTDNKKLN
Kind of assay: Inhibition of TAMRA-FP labeling of ABHD6 in mouse brain homogenates at 20 uM by activity based protein profiling assay. The assay is classed as tissue-based. The note with it: in the assay text read “MB064” for “TAMRA-FP”. An outline of the steps: as §5

Assay [8] concerns the target T1, Diacylglycerol lipase-alpha. Kind of assay: Inhibition of human DAGLalpha expressed in HEK293T cell membranes assessed as reduction in hydrolysis of inhibition of [14C]-sn-1-oleoyl-2-arachidonoyl-glycerol. It is filed as cell-based, HEK-293T.

Consider `CC1(C)CCc2cc(S(=O)(=O)N(CCOC(=O)N3CCCCC3)Cc3cccc(Oc4ccccc4)c3)ccc2O1`, for which, in assay [1], the IC50 (commonly the midpoint of a concentration-inhibition curve) was more than 10000 nM.
The same measure, in the same setting: with `CC1(C)CCc2cc(S(=O)(=O)N(CC(=O)NCCOCCN)Cc3ccc(Oc4ccccc4)cc3)ccc2O1` the figure was more than 10000 nM.
Same read-out and setting: the result for `CC1(C)CCc2cc(S(=O)(=O)N(CC#N)Cc3cccc(Oc4ccccc4)c3)ccc2O1` reads more than 10000 nM; that for `O=C(O)CN(Cc1ccc(Oc2ccccc2)cc1)C(=O)c1ccc(Cl)cc1`, more than 10000 nM; that for `CC1(C)CCc2cc(S(=O)(=O)N(CC(=O)O)Cc3ccccc3Oc3ccccc3)ccc2O1`, 185 nM.
The compound `O=C(O)CN(Cc1ccc(Oc2ccc(C(F)(F)F)cn2)cc1)C(=O)c1ccc(Cl)cc1` had an IC50 in assay [1] of more than 10000 nM.
Still for that read-out and setting: with `O=C(O)CN(Cc1ccc(Oc2ccc(C(F)(F)F)cn2)cc1)S(=O)(=O)c1ccc(Cl)cc1` the figure was 302 nM; with `CC1(C)CCc2cc(S(=O)(=O)N(CCN)Cc3ccc(Oc4ccccc4)cc3)ccc2O1`, 512 nM.
As to `CC1(C)CCc2cc(S(=O)(=O)N(CC(=O)O)Cc3cccc(Oc4ccccc4)c3)ccc2O1`, the inhibition entry in [2], in [4] and in assay [5] was “Dose-dependent effect” in each case. Besides, the Ki (as a rule, a dissociation constant, usually derived from enzyme kinetics or from competition with a known ligand) in assay [3] was determined as 18300 nM. Besides, the IC50 in assay [1] turned out to be 56 nM; in assay [6], 355 nM. Moreover, in the assay filed under Mus musculus, the inhibition entry is “inactive”. The inhibition result in [7] is “Active”.
As to `O=C(O)CN(Cc1ccc(Oc2ccccc2)cc1)C(=O)c1c(Cl)cccc1Cl`, the IC50 in assay [1] was more than 10000 nM.
On the same count and under the same terms, the result for `O=C(O)CN(Cc1cccc(Oc2ccccc2)c1)S(=O)(=O)c1ccc(Cl)cc1` reads 91 nM.
Take `CC1(C)CCc2cc(S(=O)(=O)N(CC(=O)O)Cc3ccc(Oc4ccc(C(F)(F)F)cn4)cc3)ccc2O1`: the inhibition result in assay [2], in [4] and in [5] was “Dose-dependent effect” throughout. In addition, in [3], the Ki worked out at 2700 nM. Besides, the IC50 in assay [1] was determined as 65 nM; in assay [6], 743 nM. In addition, the inhibition result in the assay filed under Mus musculus is “inactive”. In addition, the inhibition entry in [7] was “Active”.
`CC1(C)CCc2cc(S(=O)(=O)N(CC(=O)O)Cc3ccc(Oc4ccccc4)cc3)ccc2O1`: the inhibition entry in [2], in [4] and in assay [5] was “Dose-dependent effect” each time. For the same compound, the Ki was 800 nM in assay [3] and 700 nM in assay [8]. Besides, the IC50 in assay [1] is 18 nM; in assay [6], 124 nM. Besides, in the assay listed under Mus musculus, the inhibition entry is “inactive”. Also, the inhibition entry in [7] is “Active”.
In turn, `O=C(O)CN(Cc1ccc(Oc2ccccc2)cc1)S(=O)(=O)c1ccc(Cl)cc1` showed a half-inhibitory concentration (IC50) in assay [1] of 66 nM.
The compound `CC1(C)CCc2cc(S(=O)(=O)N(CC(N)=O)Cc3cccc(Oc4ccccc4)c3)ccc2O1` gave an IC50 in [1] of more than 10000 nM.
Still for that read-out and setting: with `CC1(C)CCc2cc(S(=O)(=O)N(CC(=O)O)Cc3cccc(Oc4ccc(C(F)(F)F)cn4)c3)ccc2O1` the figure was 143 nM.
Same read-out and setting: with `O=C(O)CN(Cc1ccc(Oc2ccccc2)cc1)S(=O)(=O)c1c(Cl)cccc1Cl` the figure was 695 nM; with `CC1(C)CCc2cc(S(=O)(=O)N(CCO)Cc3cccc(Oc4ccccc4)c3)ccc2O1`, more than 10000 nM.
On the same count and under the same terms, with `CC1(C)CCc2cc(S(=O)(=O)N(Cc3cccc(Oc4ccccc4)c3)Cc3nnn[nH]3)ccc2O1` the figure was more than 10000 nM; with `O=C(O)CN(Cc1cccc(Oc2ccccc2)c1)S(=O)(=O)c1c(Cl)cccc1Cl`, 1600 nM; with `COC(=O)CN(Cc1ccc(Oc2ccccc2)cc1)S(=O)(=O)c1ccc2c(c1)CCC(C)(C)O2`, more than 10000 nM.
